From PubChem
T cruzi inh: blocks replication of Trypanosoma cruzi | T. cruzi beta-gal in NIH3T3, luminescence, 90 h | inhibition, % (no concentration beside the values) | 1.4% of 300,000 active;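 active = mean inhibition across valid replicates above about 55%, limit read from the data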;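 also: signal also drops with host cell toxicity which is not excluded here; 0% = plate median of DMSO wells and 100% = zero luminescence signal; higher percent means less beta-gal luminescence so fewer parasites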
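assay system = mouse NIH/3T3 fibroblasts infected with β-gal-expressing T. cruzi Tulahuen C4 | input = 5,000 NIH/3T3 host cells per well | buffer or medium = DMEM plus 2% FBS | timing = 3 h host attachment, then at least 90 h co-culture | measured by = GalScreen luminescence, 60 min | evaluation = luminescence reflecting intracellular parasite burden, expressed as percent inhibition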
PREPL inh: human PREPL enzyme inhibition | Q4J6C6 | recombinant PREPL, fluorescence polarization activity-based probe | inhibition, % at 5.96 µM | 0.68% of 320,000 active | AID 2751; in the data active = inhibition above about 43%;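 also: 0% = enzyme with DMSO and 100% = wells lacking enzyme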
Target sequence (Q4J6C6 whole entry, looked up): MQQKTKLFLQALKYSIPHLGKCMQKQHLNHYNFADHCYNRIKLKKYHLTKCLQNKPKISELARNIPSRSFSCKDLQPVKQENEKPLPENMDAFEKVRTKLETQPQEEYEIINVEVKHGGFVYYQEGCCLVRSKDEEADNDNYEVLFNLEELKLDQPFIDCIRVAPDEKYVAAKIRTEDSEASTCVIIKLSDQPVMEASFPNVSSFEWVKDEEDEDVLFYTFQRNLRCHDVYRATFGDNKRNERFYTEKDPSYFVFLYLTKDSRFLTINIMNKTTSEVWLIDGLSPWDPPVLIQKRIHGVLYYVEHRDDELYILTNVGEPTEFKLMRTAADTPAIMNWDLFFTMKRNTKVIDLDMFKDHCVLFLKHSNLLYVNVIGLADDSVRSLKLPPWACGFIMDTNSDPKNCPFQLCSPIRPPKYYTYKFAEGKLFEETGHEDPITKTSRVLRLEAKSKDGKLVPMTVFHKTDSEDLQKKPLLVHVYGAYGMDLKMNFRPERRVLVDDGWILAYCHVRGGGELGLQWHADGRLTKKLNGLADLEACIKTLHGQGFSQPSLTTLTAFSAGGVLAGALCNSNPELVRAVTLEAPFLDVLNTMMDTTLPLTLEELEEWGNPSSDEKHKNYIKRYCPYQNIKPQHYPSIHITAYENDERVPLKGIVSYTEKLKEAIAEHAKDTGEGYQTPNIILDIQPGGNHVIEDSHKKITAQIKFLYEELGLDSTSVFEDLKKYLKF
CHOP inh: inhibitors of CHOP induction in ER stress response. 3.8% of 220,000 active. inhibition, % at 10 µM. CHO-K1 CHOP-promoter luciferase, tunicamycin-induced, 15-18 h;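 active = compounds that reduced the stress-induced luciferase reporter signal by more than about 70% of percent inhibition, limit read from the data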;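 also: 0% = tunicamycin plus vehicle and 100% = wells without tunicamycin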
NR3A LBD binder: modulators (binders) of human NR3A ligand-binding domain. NR3A LBD differential scanning fluorimetry, Tm shift; 0% = protein alone, 100% = glycine-bound protein. Tm shift relative to glycine control, % at 25 µM. 2.5% of 340,000 active. AID 1259313;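 active = melting temperature shift of at least 10% of the positive control shift, at one fixed dose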
CSC inhib: cancer stem cell inhibition. cancer stem cell-like cells viability, luminescence. inhibition, % at 7.5 µM. 1.1% of 300,000 active; in the data active = inhibition above about 75%; tested in HMLE shEcad cells
Beta cell apopt: beta cell apoptosis inhibition | protection from apoptosis, % (no concentration beside the values) | INS-1E cytokine-induced death, ATP luminescence, 48 h; percent of positive-control rescue, neutral wells zero | 0.8% of 300,000 active;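 active = Every replicate reaches about 75%, or at least half do and their mean reaches it too, limit read from the data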;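 also: 0% = cytokine-treated negative control wells and 100% = positive control rescue; higher means more ATP so stronger rescue from cytokine killing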
Numbers without * were called inactive; x = no result given. Only some compounds are listed: those with a hit (about 6.7% of all), similar ones and a draw of the others.

SMILES	T cruzi inh	PREPL inh	CHOP inh	NR3A LBD binder	CSC inhib	Beta cell apopt
N/C(=N\OC(=O)c1cnn(-c2ccccc2)c1C(F)(F)F)c1ccc(C(F)(F)F)cc1	-12.2	2.9	-16.1	3.2	8.6	-2.3
Cc1ccc(S(=O)(=O)N2[C@@H](c3cccc(Cl)c3)C(C(=O)O)=CC[C@H]2c2ccc3c(c2)OCO3)cc1	x	6.5	x	0.9	-2.9	4.1
COC(=O)CCNC(=O)CCc1ccc(S(=O)(=O)N2CCCCCC2)cc1	x	0.4	x	2.4	-11.2	-5.4
COCc1cc(CN2CCCC(C(=O)c3cccc(C(F)(F)F)c3)C2)ccc1OC (stereo unspecified)	65.7*	8.2	25.2	-1.8	25.6	-3.5
O=C(N/N=C/c1ccc2c(c1)OCO2)c1cccnc1	-9.3	6.3	x	2.4	0.5	3.8
CNC(=S)N(CCc1c(C)[nH]c2ccc(Cl)cc12)Cc1cccs1	59.7*	-4.0	-2.9	x	25.1	-5.1
O=C(N/N=C\c1ccc(F)cc1)c1csnn1	11.0	-4.1	-32.7	12.2*	-9.8	2.7
O=C(N/N=C/C=C/c1cccc([N+](=O)[O-])c1)c1ccncc1	0.2	3.5	-3.7	0.5	x	x
N#Cc1ccccc1NC(=O)COc1ccccc1C(=O)Nc1ccccc1	x	14.4	x	-5.4	4.0	-2.0
Cc1ccc(Cl)cc1N1CCN(Cc2nnnn2Cc2ccco2)CC1	19.3	-13.0	72.4*	3.0	18.5	3.3
CCOc1cc(CNCCCN2CCOCC2)cc(Br)c1OCc1ccccc1Cl	80.0*	-11.3	57.3	1.2	-4.6	16.9
Cc1ccccc1NS(=O)(=O)c1cc(C(=O)NCCSC2CCCCC2)ccc1C	28.9	-3.8	71.9*	-1.6	x	x
CCCCn1nc(C(=O)Nc2nc3c(s2)CCCC3)c2ccccc2c1=O	56.1*	3.0	33.4	0.4	41.2	6.3
Cc1c(C=C(C#N)c2ccc([N+](=O)[O-])cc2)c(=O)n(-c2ccccc2)n1C	x	x	x	0.7	x	x
NC(=O)c1ccc2c(=O)n3c(-c4cc(Cl)c(N)c(Cl)c4)csc3nc2c1	-11.3	0.1	87.5*	-2.3	34.3	-0.7
Nn1c(SCC(=O)N2CCCC2=O)nnc1-c1cccs1	-5.2	-3.5	x	3.5	-6.8	-2.8
O=C(c1ccco1)N1CCN(c2ccc([N+](=O)[O-])c(N3CCOCC3)c2)CC1	3.2	4.7	1.5	-2.7	-8.9	4.8
c1ccc(-c2nc(NCc3ccco3)c3oc4ccccc4c3n2)cc1	38.3	-2.8	92.4*	3.5	35.6	-1.8
O=C(N/N=C/c1ccc(Cl)cc1)c1sccc1OCc1ccc(F)cc1	29.5	3.4	-7.5	21.8*	x	20.1
O=C(NCc1cccs1)c1noc2c1CCCC2	-11.6	1.1	x	11.2*	-13.3	-3.4
COc1ccc2nc(-c3ccccc3)[nH]c(=O)c2c1	x	x	x	-1.7	x	x
O=C(N=Nc1c(O)[nH]c2ccccc12)c1cc(-c2cccs2)[nH]n1	-11.8	21.6	-21.8	22.3*	14.9	2.1
COCCNC(=O)c1cn(C)c2ccc(S(=O)(=O)N3CCCCC3)cc2c1=O	-3.3	3.1	x	-0.8	-5.0	0.3
COC(=O)c1ccc(C(=O)OC)c(NC(=S)N2CCCC(C)C2)c1 (stereo unspecified)	10.3	5.2	22.1	-5.4	13.5	1.5
COc1cc(/C=C(/C#N)c2ccccc2F)ccc1OCc1ccccc1	33.1	2.6	-19.6	-0.1	115.6*	-2.3
SMILES	T cruzi inh	PREPL inh	CHOP inh	NR3A LBD binder	CSC inhib	Beta cell apopt
COc1ccc(NC(=O)c2ccc(-c3ccc([N+](=O)[O-])cc3)o2)cc1OC	2.3	28.8	25.0	14.4*	-6.0	5.3
Cc1[nH]c2c(Br)cccc2c1[C@H]1[C@@H](CC#N)C1(C)C	15.0	-0.9	71.8*	-2.5	61.3	3.4
CC(O)COc1ccc(/C(=N/O)c2ccccc2)cc1 (stereo unspecified)	-16.4	4.5	7.2	0.6	-11.9	-0.3
Cc1ccc2c(c1)c1ccc3c(c1n2C)C(=O)C=CC3=O	x	x	106.0*	-7.4	x	x
CCCC(C)CO (stereo unspecified)	x	-1.3	x	0.1	-18.0	-2.0
COc1cc(/C=C2/SC(=NCc3ccccc3)N(Cc3ccccc3)C2=O)ccc1O	-10.6	12.4	19.6	13.0*	0.2	-5.0
CCCN(CC(=O)Nc1ccccc1C)C(=O)CC(NC(=O)c1ccccc1)c1ccccc1 (stereo unspecified)	3.8	1.6	x	2.8	5.4	-1.6
